High-throughput results deposited in PubChem by several laboratories.
Compounds with a hit are over-represented: about 1.6% of the library has one in this group of screens.
Rpn11 inh = blocks the human proteasome subunit Rpn11. O00487. AID 588493. 0.59% of 360,000 active. inhibition, % at 20 µM. human 26S proteasome, Ub4-pepOG fluorescence polarization; 20S core pre-blocked with epoxomicin;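 active = inhibition at 20 µM, scaled to each plate's controls, above about 33%, limit read from the data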
CSN inh = inhibitors of human CSN-mediated cullin deneddylation | Q92905 | Purified CSN, SCF-Nedd8-OG deneddylation, fluorescence polarization | inhibition, % at 12.5 µM | 0.38% of 360,000 active | AID 651999;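 active = pattern-corrected inhibition above about 35%, with an unprinted fluorescence ratio check between 0.5 and 1.5, limit read from the data, passing the limit was not always enough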;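 note: 0% = enzyme with substrate and 100% = substrate without enzyme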
Target sequence (Q92905 whole entry, looked up, one chain of several): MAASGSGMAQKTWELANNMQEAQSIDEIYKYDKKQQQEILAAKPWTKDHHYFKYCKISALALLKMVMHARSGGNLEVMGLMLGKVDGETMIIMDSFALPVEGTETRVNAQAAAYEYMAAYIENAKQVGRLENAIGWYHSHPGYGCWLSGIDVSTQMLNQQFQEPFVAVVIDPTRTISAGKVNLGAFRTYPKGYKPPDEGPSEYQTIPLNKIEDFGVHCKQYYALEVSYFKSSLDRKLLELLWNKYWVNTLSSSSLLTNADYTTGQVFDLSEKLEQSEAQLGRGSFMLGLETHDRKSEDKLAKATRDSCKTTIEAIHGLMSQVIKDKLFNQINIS
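Detection – fluorescence polarization · System – HEK293T-derived human Csn5 enzyme · Controls – substrate-only high control, full reaction low control · Timing – 90 min, room temperature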
TPT1 inh = blocks Candida albicans tRNA 2'-phosphotransferase | 0.81% of 300,000 active | inhibition, % at 5 µM | recombinant caTPT1, FP RNA substrate dephosphorylation;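 active = inhibition above the mean of all tested compounds plus 3 SD, set per screening campaign, cut at about 24% in these data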;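 note: plate controls were DMSO alone for no effect and ferristatin control at 100 nM for full effect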
HNF4A DNA FP = change in binding of human HNF4 alpha to DNA | P41235 | HNF4a-FITC DNA binding, fluorescence polarization, 1 h | activity change, % at 10 µM | 0.3% of 360,000 active | AID 1224865; in the data active = activity change above about 30%, passing the limit was not always enough
SENP1 inh = SENP1 (human) catalytic domain inhibition; Q9P0U3; recombinant SENP1 catalytic domain, CyPet-SUMO1-YPet FRET cleavage; inhibition, % at 10 µM; 0.21% of 360,000 active; AID 624204;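 active = inhibition at least 30% at 10 µM, raw YFP signal under a set limit, fluorescence ratio 0.5 to 1.5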;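 note: 0% = enzyme with DMSO and 100% = no enzyme wells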
Target sequence (Q9P0U3 419-644 limits assumed): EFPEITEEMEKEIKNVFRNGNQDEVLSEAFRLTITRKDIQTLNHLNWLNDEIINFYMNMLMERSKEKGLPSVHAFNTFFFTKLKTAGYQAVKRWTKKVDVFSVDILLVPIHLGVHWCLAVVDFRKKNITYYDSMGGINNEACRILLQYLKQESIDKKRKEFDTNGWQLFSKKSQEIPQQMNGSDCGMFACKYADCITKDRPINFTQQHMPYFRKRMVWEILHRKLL
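Test system: recombinant human SENP1 catalytic domain, His6-tagged / Medium: pH 8 Tris buffer with EDTA, NaCl, BME, BSA, NP40, catalase / Also added: SUMO1 FRET substrate flanked by Cypet and Ypet, 25 nM / Times: 50 min reaction at room temperature / Signal: FRET, CFP and YFP emission / Control set: no-enzyme low control and enzyme-plus-DMSO high control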
* = called active by the depositor; . = no result given.

SMILES	Rpn11 inh	CSN inh	TPT1 inh	HNF4A DNA FP	SENP1 inh
COc1ccc(Br)c(Cn2c(C)c(C(=O)NCc3cccc([N+](=O)[O-])c3)sc2=O)c1	2	-4	.	-1	-3
CCc1ccccc1NC(=O)CN1CCN(CC(=O)Nc2ccc3c(c2)OC2(CCCCC2)O3)CC1	6	46*	.	0	-3
CCNc1nc(-c2sc(NC(=O)C(C)(C)C)nc2C)c(-n2cc(-c3ccccc3)nn2)s1	.	-1	.	-2	-4
C#CCOCCOCCOCCNc1nc(N2CCN(C(=O)CCCCCCCCCCNC(=O)[C@@H](CCSC)n3cc(CCO)nn3)CC2)nc(N2CCN(C(=O)CCCCCCCCCCNC(=O)[C@H]([C@@H](C)CC)n3cc(CCCCN=C(N)N)nn3)CC2)n1	87*	139*	-4	212	3
CC(C)=CCN1CCN(Cc2coc3ccc(C)cc3c2=O)CC1CCO (centres undefined)	5	-1	0	51*	-16
CCOc1ccc(CCNC(=O)COC(=O)CCC(=O)c2cccs2)cc1OCC	4	38*	.	-1	2
O=c1oc2ccccc2cc1-c1nc(-c2cccs2)cs1	-101	-3	-52	-71	-23
COC(=O)c1ccc(NC(=O)CN2C(=O)CC(C)S(=O)(=O)c3ccccc32)cc1 (centres undefined)	0	-4	-3	-2	1
O=C(N/N=C/c1ccc(-c2cccc(C(F)(F)F)c2)o1)c1ccccc1O	13	-5	5	-5	-3
CCC(=O)N1CCc2cc(S(=O)(=O)N3CCN(c4ccccc4)CC3)ccc21	-1	-6	3	-3	1
Cc1cc(O)c2c(c1O)C(=O)[C@]13C(=C2O)C(=O)[C@@H]2[C@@H](O)[C@H]1[C@@H]1[C@H](O)[C@H]3C(=O)C3=C(O)c4c(O)cc(C)c(O)c4C(=O)[C@]312	49*	61	.	-39	-85
Cc1cc(C)n(-c2nc3nonc3nc2Nc2cccc(C)c2C)n1	-6	57*	3	-14	-19
Cc1cn(-c2cc(NC(=O)c3ccc(C)c(NC(=O)c4cccc(-c5cn[nH]c(=O)c5)c4)c3)cc(C(F)(F)F)c2)cn1	107*	13	-1	25	-2
C=C1CC(COc2ccc3c(C)c(Cl)c(=O)oc3c2)(c2ccccc2)OC1=O (centres undefined)	1	18	.	-3	1
Cc1c(C)c2ccc(OCC(=O)NCc3ccccn3)cc2oc1=O	-6	72*	-3	2	0
OC(COCc1ccccc1)CN1CCN(c2ccccc2)CC1 (centres undefined)	7	-2	2	3	2
Oc1ccc(Cl)cc1-c1cc(-c2ccco2)[nH]n1	19	45*	3	3	-14
CCCCNC(=O)C[C@@H]1C[C@@]2(C(=O)OCC)CCCC=C2N(Cc2ccc3c(c2)OCO3)C1=O	.	4	.	1	-1
COc1cc(/C=C(\C#N)C(=O)Nc2cccc(C(=O)O)c2)ccc1OCc1ccc(C)cc1	6	4	1	-1	-3
CC(=O)c1ccc(N2CCN(c3ncccn3)CC2)cc1	-20	0	2	1	-1
Cc1ccc(-c2nc3ccccc3[nH]2)s1	-1	-7	-8	-9	59*
Cc1ccc(C(=O)Nc2ncccc2C)cc1S(=O)(=O)N1CCCCC1	6	-3	1	1	2
COc1ccc(-c2cc(-c3ccc(Cl)cc3)c(C#N)c(SCC(=O)O)n2)cc1	16	41*	-2	-6	-18
Cc1ccc(C(=O)NCc2ccco2)cc1[N+](=O)[O-]	2	-5	-4	0	0
COc1ccc(Nc2nc(-c3ccc(OC)cc3)c(CCC(=O)O)s2)cc1	-2	-3	-1	0	-3
SMILES	Rpn11 inh	CSN inh	TPT1 inh	HNF4A DNA FP	SENP1 inh
O=[N+]([O-])c1ccc(NN=Cc2ccccc2)nc1	12	5	.	8	-33
O=C(CNc1ccccc1OC(F)F)N1CCc2ccccc21	-4	-5	5	-1	-2
COc1cc(/C=C2/SC(=NCc3ccccc3)N(Cc3ccccc3)C2=O)ccc1O	6	6	16	4	-23
Cc1ccccc1-n1c(SCC(N)=O)nc2sc(-c3ccccc3)cc2c1=O	-1	1	-3	-1	0
COCCN1C(=O)CCC1(C)C(=O)NC1CCCCC1 (centres undefined)	0	121*	.	-1	1
CCOC(=O)C1=C(c2ccccc2)N=c2s/c(=C\c3cc(OC)c(OC)c(OC)c3)c(=O)n2C1c1cccs1 (centres undefined)	28	-1	18	13	-24
C#CCOCCOCCOCCNc1nc(N2CCN(C(=O)CCCCCCCCCCNC(=O)Cn3cc(CCCCCN)nn3)CC2)nc(N2CCN(C(=O)CCCCCCCCCCNC(=O)[C@H]([C@@H](C)CC)n3cc(CCCCCN)nn3)CC2)n1	32	64*	0	52*	0
CCC1(C)NC(=O)N(CC(=O)Nc2sc3c(c2C(=O)OC)CCCCC3)C1=O (centres undefined)	1	2	1	2	-10
Cc1ccc(S(=O)(=O)N2CCN(C3CC(=O)N(CCc4ccccc4)C3=O)CC2)cc1C (centres undefined)	12	0	2	61*	0
CN1/C(=C\C=O)C(C)(C)c2ccccc21	22	-1	0	7	1
Cc1ccc(C)c(NC(=O)CSc2sc3c(O)cc(=O)[nH]c3c2C#N)c1	23	9	0	-2	-8
CCc1ccc2c(c1)C1(SC(NC(C)=O)=NN1C(C)=O)C(=O)N2CC (centres undefined)	-3	56*	1	0	2
CCOC(=O)C1=C(c2ccccc2)N=c2s/c(=C\c3ccco3)c(=O)n2C1c1cccs1 (centres undefined)	20	38*	21	-2	-3
CCOC(=O)Nc1cc2c(cc1[N+](=O)[O-])-c1ccccc1C2=O	40	7	.	38*	18
CCOc1ccccc1NC(=O)C(OC(=O)c1ccccc1)c1ccccc1 (centres undefined)	2	-5	4	-5	-1
Cc1noc(C)c1COc1ccc(C(=O)OCC(=O)N2CC3(C)CC2CC(C)(C)C3)cc1 (centres undefined)	-14	37*	-5	1	0
COc1ccc(NC(=S)N(CCN(C)C)C(C)c2ccncc2)cc1Cl (centres undefined)	-6	3	0	44*	-1
COc1ccc(C(=O)N/N=C/c2c[nH]c3ccccc23)cc1	-6	1	2	-1	0
CCS(=O)(=O)c1ccc(N=Nc2ccc(O)c3ncccc23)c(OC)c1	50*	-4	.	4	3
Cc1cc(C)n2c(NC3CCCCC3)c(CC(C)C)nc2n1	.	-1	.	108*	-5
Nc1cc(N)c(OCC(F)(F)F)cc1OCC(F)(F)F	-18	0	-37	-1	32*
O=C1NCCCCC1NS(=O)(=O)c1cccc(C(F)(F)F)c1 (centres undefined)	-2	1	-1	1	4
O=C(NCc1ccco1)c1cccc2c1C(=O)c1ccc(N3CCC(N4CCCCC4)CC3)cc1S2(=O)=O	.	39*	.	53	33
